Measured values published in ChEMBL document CHEMBL3244396, “Synthesis and antileukemic activity of 5-substituted 2,3-dihydro-6,7-bis(hydroxymethyl)-1H-pyrrolizine diesters” (J Med Chem, 1977).

What was measured:
P388 [1] = assay: Antitumor activity against mouse P388 cells allografted in female BDF1 mouse assessed as disease cures by measuring 30-days host survival at 6.25 mg/kg, ip administered daily for 9 days as Klucel suspension starting 24 hrs after tumor inoculation relative to control; type: functional; details: route intraperitoneal
Method in brief: (§1)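 P388 leukemia given as an ascitic fluid cell inoculum, ip, to mice of the strain and sex in each line. Nine daily ip doses were given in a Klucel (hydroxypropylcellulose) suspension, starting 24 h after inoculation. Read-out is median survival time as %T/C, with >125 taken as significant; a "cure" means 30-day survival.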

Mus musculus [2] = assay: Toxicity in female BDF1 mouse allografted with mouse P388 cells assessed as animal survival at 25 mg/kg, ip administered daily for 9 days as Klucel suspension starting 24 hrs after tumor inoculation; type: organism-based; parameters: dose 25 mg/kg, route intraperitoneal; details: in vivo
Method in brief: (§2)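 P-388 leukemia ascitic fluid inoculated ip. Compound given ip as a suspension in Klucel (hydroxypropylcellulose), once daily for nine doses beginning 24 h post-inoculation. Acute toxicity assessed as toxicity-day survivors per group. Survival was followed up to 30 days, with 30-day survival counted as "cure". Follows NCI screening protocols.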

Mus musculus [3] = assay: Toxicity in female BDF1 mouse allografted with mouse P388 cells assessed as animal survival at 12.5 mg/kg, ip administered daily for 9 days as Klucel suspension starting 24 hrs after tumor inoculation; type: organism-based; parameters: dose 12.5 mg/kg, route intraperitoneal; details: in vivo; method in brief: as §2
P388 [4] = assay: Antitumor activity against mouse P388 cells allografted in male CDF1 mouse assessed as disease cures by measuring 30-days host survival at 12.5 mg/kg, ip administered daily for 9 days as Klucel suspension starting 24 hrs after tumor inoculation relative to control; type: functional; details: route intraperitoneal; method in brief: as §1
P388 [5] = assay: Antitumor activity against mouse P388 cells allografted in female BDF1 mouse assessed as disease cures by measuring 30-days host survival at 25 mg/kg, ip administered daily for 9 days as Klucel suspension starting 24 hrs after tumor inoculation relative to control; type: functional; details: route intraperitoneal; method in brief: as §1
P388 [6] = assay: Antitumor activity against mouse P388 cells allografted in female BDF1 mouse assessed as disease cures by measuring 30-days host survival at 12.5 mg/kg, ip administered daily for 9 days as Klucel suspension starting 24 hrs after tumor inoculation relative to control; type: functional; details: route intraperitoneal; method in brief: as §1
Mus musculus [7] = assay: Toxicity in male CDF1 mouse allografted with mouse P388 cells assessed as animal survival at 50 mg/kg, ip administered daily for 9 days as Klucel suspension starting 24 hrs after tumor inoculation; type: organism-based; parameters: dose 50 mg/kg, route intraperitoneal; details: in vivo; method in brief: as §2
P388 [8] = assay: Antitumor activity against mouse P388 cells allografted in male CDF1 mouse assessed as change in body weight at 50 mg/kg, ip administered daily for 9 days as Klucel suspension starting 24 hrs after tumor inoculation; type: functional; details: route intraperitoneal
Method in brief: (§3)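 Ascitic fluid carrying P388 cells was inoculated ip. Compound was given ip in nine daily doses, starting 24 h after inoculation, in Klucel (hydroxypropylcellulose) suspension or in saline with Tween-80. Body-weight difference (treated minus control) was recorded on day 5. Survival was scored as %T/C of median survival time, and 30-day survival counted as cure.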

P388 [9] = assay: Antitumor activity against mouse P388 cells allografted in male CDF1 mouse assessed as change in body weight at 12.5 mg/kg, ip administered daily for 9 days as Klucel suspension starting 24 hrs after tumor inoculation; type: functional; details: route intraperitoneal; method in brief: as §3
P388 [10] = assay: Antitumor activity against mouse P388 cells allografted in male CDF1 mouse assessed as change in body weight at 6.25 mg/kg, ip administered daily for 9 days as Klucel suspension starting 24 hrs after tumor inoculation; type: functional; details: route intraperitoneal; method in brief: as §3
P388 [11] = assay: Antitumor activity against mouse P388 cells allografted in female CDF1 mouse assessed as disease cures by measuring 30-days host survival at 50 mg/kg, ip administered daily for 9 days as Klucel suspension starting 24 hrs after tumor inoculation relative to control; type: functional; details: route intraperitoneal; method in brief: as §1

CC(=O)OCc1c(COC(C)=O)c(-c2ccccc2)n2c1CCC2
T/C (P388 [1]): 107% | Activity (Mus musculus [2]): Non-toxic | Activity (Mus musculus [3]): Non-toxic | T/C (P388 [4]): 110% | T/C (P388 [5]): 133% | T/C (P388 [6]): 126% | Activity (Mus musculus [7]): Non-toxic | Activity (P388 [8]): -6.1 g | Activity (P388 [9]): -0.2 g | Activity (P388 [10]): -0.3 g | T/C (P388 [11]): 79%
